Measured values published in ChEMBL document CHEMBL3875158, “Synthesis and biological evaluation of 4-(2-(dimethylamino)ethoxy)benzohydrazide derivatives as inhibitors of Entamoeba histolyica” (Eur J Med Chem, 2016).

What was measured:
Entamoeba histolytica = experiment: Antiamoebic activity against Entamoeba histolytica HM-1:IMSS trophozoites incubated for 10 mins under nitrogen gassed condition measured after 72 hrs by eosin staining based micro dilution method; assay type: functional
Method in brief: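 Microdilution in 96-well plates with trophozoites in Diamond TYIS-33 medium at 10^5 cells per mL. Compounds dissolved in ethanol (level non-inhibitory to amoebae), stock 1 mg/mL, tested in triplicate. Plate sealed, gassed with nitrogen 10 min, incubated 37 °C for 72 h. Then medium removed, washed with 0.9% NaCl, methanol-fixed and stained with 0.5% aqueous eosin for 15 min, OD read at 490 nm. IC50 from non-linear regression of % inhibition versus control. At least two independent experiments.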

[1] = Cytotoxicity against human A549 cells assessed as reduction in cell viability after 48 hrs by MTT assay; assay type: toxicity, cell-based
Method in brief: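 Cells seeded at 8000/well in Ham's F-12 with 10% FBS and grown to 80–90% confluence. Medium then replaced with drug-containing medium with 1% FBS; drug range […], each concentration in triplicate, medium-only negative controls. Stocks made in ethanol, diluted in medium. Incubated at 37 °C, 5% CO2 for 48 h. MTT (5 mg/ml) added for 4 h, formazan dissolved in DMSO, absorbance read at 560 nm with 670 nm reference. Viability relative to controls; IC50 from concentration–viability plot.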

`COc1cc(/C=N/NC(=O)c2ccc(OCCN(C)C)cc2)ccc1O` gave an IC50 (Entamoeba histolytica) of 2.41 µM.
`COc1ccc(/C=N/NC(=O)c2ccc(OCCN(C)C)cc2)cc1OC` showed an IC50 (Entamoeba histolytica) of 2.69 µM.
Compound `CN(C)CCOc1ccc(C(=O)N/N=C/c2ccc(O)cc2)cc1` has an IC50 (Entamoeba histolytica) of 2.21 µM.
With `Cc1cc(C)c(/C=N/NC(=O)c2ccc(OCCN(C)C)cc2)c(C)c1` the IC50 (Entamoeba histolytica) was 1.89 µM and the IC50 at 48 h [1] was 81.7 µM.
`CC(C)Oc1ccc(/C=N/NC(=O)c2ccc(OCCN(C)C)cc2)cc1` showed an IC50 (Entamoeba histolytica) of 7.65 µM.
With `COc1c(O)ccc(/C=N/NC(=O)c2ccc(OCCN(C)C)cc2)c1Br` the IC50 (Entamoeba histolytica) was 3.61 µM.
In the case of `CN(C)CCOc1ccc(C(=O)N/N=C/c2ccc3c(c2)OCO3)cc1`, the IC50 (Entamoeba histolytica) is reported as 1.06 µM and the IC50 at 48 h [1] is reported as 548 µM.
`CN(C)CCOc1ccc(C(=O)N/N=C/c2ccccc2Cl)cc1` showed an IC50 (Entamoeba histolytica) of 0.23 µM and an IC50 at 48 h [1] of 134 µM.
`Cc1ccc(/C=N/NC(=O)c2ccc(OCCN(C)C)cc2)cc1` showed an IC50 (Entamoeba histolytica) of 1.86 µM and an IC50 at 48 h [1] of 475 µM.
Compound `CN(C)CCOc1ccc(C(=O)N/N=C/c2cc(Br)c(O)c(Br)c2)cc1` has an IC50 (Entamoeba histolytica) of 1.17 µM and an IC50 at 48 h [1] of 281 µM.
Work on `CCOc1ccc(/C=N/NC(=O)c2ccc(OCCN(C)C)cc2)cc1` yielded an IC50 (Entamoeba histolytica) of 3.77 µM.
In the case of `CN(C)CCOc1ccc(C(=O)N/N=C/c2ccc(O)c(O)c2)cc1`, the IC50 (Entamoeba histolytica) is reported as 6.4 µM.
Compound `CN(C)CCOc1ccc(C(=O)N/N=C/c2ccccc2)cc1` has an IC50 (Entamoeba histolytica) of 1.43 µM and an IC50 at 48 h [1] of 268 µM.
Compound `CCOC(OCC)c1ccc(/C=N/NC(=O)c2ccc(OCCN(C)C)cc2)cc1` has an IC50 (Entamoeba histolytica) of 1.14 µM and an IC50 at 48 h [1] of 172 µM.
Work on `COc1ccc(/C=N/NC(=O)c2ccc(OCCN(C)C)cc2)cc1` yielded an IC50 (Entamoeba histolytica) of 1.53 µM and an IC50 at 48 h [1] of 126 µM.
`CN(C)CCOc1ccc(C(=O)N/N=C/c2ccc(Cl)cc2)cc1` gave an IC50 (Entamoeba histolytica) of 0.79 µM and an IC50 at 48 h [1] of 69.4 µM.
Work on `CN(C)CCOc1ccc(C(=O)N/N=C/c2cccc(Cl)c2)cc1` yielded an IC50 (Entamoeba histolytica) of 1.01 µM and an IC50 at 48 h [1] of 140 µM.
With `COc1cc(/C=N/NC(=O)c2ccc(OCCN(C)C)cc2)ccc1OC(C)=O` the IC50 (Entamoeba histolytica) was 0.79 µM and the IC50 at 48 h [1] was 186 µM.
For `COc1cc(/C=N/NC(=O)c2ccc(OCCN(C)C)cc2)ccc1OC(C)C`, the IC50 (Entamoeba histolytica) was 4.13 µM.
In the case of `CCc1ccc(/C=N/NC(=O)c2ccc(OCCN(C)C)cc2)cc1`, the IC50 (Entamoeba histolytica) is reported as 5.65 µM.
Work on `CN(C)CCOc1ccc(C(=O)N/N=C/c2ccccc2O)cc1` yielded an IC50 (Entamoeba histolytica) of 1.76 µM and an IC50 at 48 h [1] of 404 µM.
With `CN(C)CCOc1ccc(C(=O)N/N=C/c2ccc(N(C)C)cc2)cc1` the IC50 (Entamoeba histolytica) was 1.89 µM and the IC50 at 48 h [1] was 481 µM.
Work on `CN(C)CCOc1ccc(C(=O)N/N=C/c2cccc([N+](=O)[O-])c2)cc1` yielded an IC50 (Entamoeba histolytica) of 2.8 µM.
`CC(C)c1ccc(/C=N/NC(=O)c2ccc(OCCN(C)C)cc2)cc1` gave an IC50 (Entamoeba histolytica) of 3.45 µM.
With `Cc1ccsc1/C=N/NC(=O)c1ccc(OCCN(C)C)cc1` the IC50 (Entamoeba histolytica) was 4.98 µM.
In the case of `CN(C)CCOc1ccc(C(=O)N/N=C/c2ccc(Cl)c(Cl)c2)cc1`, the IC50 (Entamoeba histolytica) is reported as 2.81 µM.
Work on `CN(C)CCOc1ccc(C(=O)N/N=C/c2ccc([N+](=O)[O-])cc2)cc1` yielded an IC50 (Entamoeba histolytica) of 2.4 µM.
Work on `CN(C)CCOc1ccc(C(=O)N/N=C/c2ccccn2)cc1` yielded an IC50 (Entamoeba histolytica) of 2.37 µM.
In the case of `COc1ccc(OC)c(/C=N/NC(=O)c2ccc(OCCN(C)C)cc2)c1`, the IC50 (Entamoeba histolytica) is reported as 1.81 µM and the IC50 at 48 h [1] is reported as 110 µM.
With `Cc1ncc([N+](=O)[O-])n1CCO` [METRONIDAZOLE] the IC50 (Entamoeba histolytica) was 1.89 µM and the IC50 at 48 h [1] was over 100 µM.
